ChEMBL document CHEMBL1152599, “Synthesis and in vitro activities of new anticancer duplex drugs linking 2'-deoxy-5-fluorouridine (5-FdU) with 3'-C-ethynylcytidine (ECyd) via a phosphodiester bonding” (2009)

What was measured:
Format in all cases: functional
NCI/ADR-RES = assay: Anticancer activity against human NCI/ADR-RES cells after 48 hrs by sulforhodamine B assay
In short: (§1)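 NCI 60-cell-line anticancer screen. Each compound is tested at a minimum of five concentrations in 10-fold dilutions with 48 h drug exposure. Cell viability/growth is estimated by sulforhodamine B protein staining. GI50 is the log10 molar concentration giving 50% growth inhibition, read from the dose-response curves and mean graphs of the NCI data screening report. TGI was taken from double screens.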

U-251 = assay: Anticancer activity against human U251 cells after 48 hrs by sulforhodamine B assay; conditions: U-251, 48 h
In short: (§2)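 Tested in the NCI 60-human-tumour-cell-line screen. Compounds were applied at a minimum of five concentrations in 10-fold dilutions with 48 h exposure. Cell growth was estimated by sulforhodamine B protein staining. GI50 (log10 of molar concentration giving 50% growth inhibition) and TGI were read from the data sheets, dose-response curves and mean graphs. Some cell lines were screened twice.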

UACC-257 = assay: Anticancer activity against human UACC257 cells after 48 hrs by sulforhodamine B assay; conditions: UACC-257, 48 h; in short: as §2
T47D = assay: Anticancer activity against human T47D cells after 48 hrs by sulforhodamine B assay; in short: as §2
HOP-92 = assay: Anticancer activity against human HOP92 cells after 48 hrs by sulforhodamine B assay; conditions: HOP-92, 48 h; in short: as §1
CAKI-1 = assay: Anticancer activity against human Caki1 cells after 48 hrs by sulforhodamine B assay; conditions: CAKI-1, 48 h; in short: as §1
UACC-62 = assay: Anticancer activity against human UACC62 cells after 48 hrs by sulforhodamine B assay; conditions: UACC-62, 48 h; in short: as §2
KM12 = assay: Anticancer activity against human KM12 cells after 48 hrs by sulforhodamine B assay; conditions: KM12, 48 h; in short: as §1
MDA-MB-231 = assay: Anticancer activity against human MDA-MB-231 cells after 48 hrs by sulforhodamine B assay; conditions: MDA-MB-231, 48 h; in short: as §1
OVCAR-5 = assay: Anticancer activity against human OVCAR5 cells after 48 hrs by sulforhodamine B assay; conditions: OVCAR-5, 48 h; in short: as §1
SF-539 = assay: Anticancer activity against human SF539 cells after 48 hrs by sulforhodamine B assay; conditions: SF-539, 48 h; in short: as §1
A498 = assay: Anticancer activity against human A498 cells after 48 hrs by sulforhodamine B assay; conditions: A498, 48 h; in short: as §1
MDA-N = assay: Anticancer activity against human MDA-N cells after 48 hrs by sulforhodamine B assay; in short: as §1
SK-MEL-5 = assay: Anticancer activity against human SK-MEL-5 cells after 48 hrs by sulforhodamine B assay; conditions: SK-MEL-5, 48 h; in short: as §1
CCRF-CEM = assay: Anticancer activity against human CCRF-CEM cells after 48 hrs by sulforhodamine B assay; in short: as §1
NCI-H226 = assay: Anticancer activity against human NCI-H226 cells after 48 hrs by sulforhodamine B assay; conditions: NCI-H226, 48 h; in short: as §1
HT-29 = assay: Anticancer activity against human HT-29 cells after 48 hrs by sulforhodamine B assay; conditions: HT-29, 48 h; in short: as §1
A549 = assay: Anticancer activity against human A549 cells after 48 hrs by sulforhodamine B assay; conditions: A549, 48 h; in short: as §1
IGROV-1 = assay: Anticancer activity against human IGROV1 cells after 48 hrs by sulforhodamine B assay; conditions: IGROV-1, 48 h; in short: as §1
SK-MEL-2 = assay: Anticancer activity against human SK-MEL-2 cells after 48 hrs by sulforhodamine B assay; conditions: SK-MEL-2, 48 h; in short: as §1
MCF7 = assay: Anticancer activity against human MCF7 cells after 48 hrs by sulforhodamine B assay; conditions: MCF7, 48 h; in short: as §1
SK-OV-3 = assay: Anticancer activity against human SKOV3 cells after 48 hrs by sulforhodamine B assay; conditions: SK-OV-3, 48 h; in short: as §1
SN12C = assay: Anticancer activity against human SN12C cells after 48 hrs by sulforhodamine B assay; in short: as §1
NCI-H322M = assay: Anticancer activity against human NCI-H322M cells after 48 hrs by sulforhodamine B assay; in short: as §1
SF-268 = assay: Anticancer activity against human SF268 cells after 48 hrs by sulforhodamine B assay; conditions: SF-268, 48 h; in short: as §1
SK-MEL-28 = assay: Anticancer activity against human SK-MEL-28 cells after 48 hrs by sulforhodamine B assay; conditions: SK-MEL-28, 48 h; in short: as §1
DU-145 = assay: Anticancer activity against human DU145 cells after 48 hrs by sulforhodamine B assay; conditions: DU-145, 48 h; in short: as §1
HCC 2998 = assay: Anticancer activity against human HCC2998 cells after 48 hrs by sulforhodamine B assay; conditions: HCC 2998, 48 h; in short: as §1
UO-31 = assay: Anticancer activity against human UO31 cells after 48 hrs by sulforhodamine B assay; conditions: UO-31, 48 h; in short: as §2
RXF 393 = assay: Anticancer activity against human RXF393 cells after 48 hrs by sulforhodamine B assay; conditions: RXF 393, 48 h; in short: as §1
TK-10 = assay: Anticancer activity against human TK10 cells after 48 hrs by sulforhodamine B assay; conditions: TK-10, 48 h; in short: as §2
LOX IMVI = assay: Anticancer activity against human LOXIMVI cells after 48 hrs by sulforhodamine B assay; in short: as §1
SNB-75 = assay: Anticancer activity against human SNB75 cells after 48 hrs by sulforhodamine B assay; conditions: SNB-75, 48 h; in short: as §2
OVCAR-3 = assay: Anticancer activity against human OVCAR-3 cells after 48 hrs by sulforhodamine B assay; conditions: OVCAR-3, 48 h; in short: as §1
SNB-19 = assay: Anticancer activity against human SNB19 cells after 48 hrs by sulforhodamine B assay; conditions: SNB-19, 48 h; in short: as §1
SF-295 = assay: Anticancer activity against human SF295 cells after 48 hrs by sulforhodamine B assay; conditions: SF-295, 48 h; in short: as §1
OVCAR-4 = assay: Anticancer activity against human OVCAR4 cells after 48 hrs by sulforhodamine B assay; conditions: OVCAR-4, 48 h; in short: as §1
PC-3 = assay: Anticancer activity against human PC3 cells after 48 hrs by sulforhodamine B assay; conditions: PC-3, 48 h; in short: as §1
SR = assay: Anticancer activity against human SR cells after 48 hrs by sulforhodamine B assay; in short: as §2
[1] = Anticancer activity against human Hs 578T cells after 48 hrs by sulforhodamine B assay; in short: as §1
HL-60 = assay: Anticancer activity against human HL-60(TB) cells after 48 hrs by sulforhodamine B assay; conditions: HL-60, 48 h
In short: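 NCI 60-cell-line anticancer screen. Drugs tested at a minimum of five concentrations at 10-fold dilutions with 48 h exposure. Cell growth estimated by sulforhodamine B protein assay. GI50 is log10 of the molar concentration giving 50% growth inhibition, read from the screening data sheet, dose-response curves and mean graphs.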

OVCAR-8 = assay: Anticancer activity against human OVCAR8 cells after 48 hrs by sulforhodamine B assay; conditions: OVCAR-8, 48 h; in short: as §1
NCI-H23 = assay: Anticancer activity against human NCI-H23 cells after 48 hrs by sulforhodamine B assay; conditions: NCI-H23, 48 h; in short: as §1
K562 = assay: Anticancer activity against human K562 cells after 48 hrs by sulforhodamine B assay; conditions: K562, 48 h; in short: as §1
BT-549 = assay: Anticancer activity against human BT549 cells after 48 hrs by sulforhodamine B assay; conditions: BT-549, 48 h; in short: as §1
SW-620 = assay: Anticancer activity against human SW620 cells after 48 hrs by sulforhodamine B assay; conditions: SW-620, 48 h; in short: as §2
ACHN = assay: Anticancer activity against human ACHN cells after 48 hrs by sulforhodamine B assay; in short: as §1
NCI-H522 = assay: Anticancer activity against human NCI-H522 cells after 48 hrs by sulforhodamine B assay; conditions: NCI-H522, 48 h; in short: as §1
Malme-3M = assay: Anticancer activity against human MALME-3M cells after 48 hrs by sulforhodamine B assay; in short: as §1
HOP-62 = assay: Anticancer activity against human HOP62 cells after 48 hrs by sulforhodamine B assay; conditions: HOP-62, 48 h; in short: as §1
[2] = Anticancer activity against human […] cells after 48 hrs by sulforhodamine B assay; in short: as §1
MOLT-4 = assay: Anticancer activity against human MOLT4 cells after 48 hrs by sulforhodamine B assay; conditions: MOLT-4, 48 h; in short: as §1
MDA-MB-435 = assay: Anticancer activity against human MDA-MB-435 cells after 48 hrs by sulforhodamine B assay; conditions: MDA-MB-435, 48 h; in short: as §1
NCI-H460 = assay: Anticancer activity against human NCI-H460 cells after 48 hrs by sulforhodamine B assay; conditions: NCI-H460, 48 h; in short: as §1
HCT-15 = assay: Anticancer activity against human HCT15 cells after 48 hrs by sulforhodamine B assay; conditions: HCT-15, 48 h; in short: as §1
EKVX = assay: Anticancer activity against human EKVX cells after 48 hrs by sulforhodamine B assay; in short: as §1
786-0 = assay: Anticancer activity against human 786-0 cells after 48 hrs by sulforhodamine B assay; conditions: 786-0, 48 h; in short: as §1
M14 = assay: Anticancer activity against human M14 cells after 48 hrs by sulforhodamine B assay; conditions: M14, 48 h; in short: as §1
HCT-116 = assay: Anticancer activity against human HCT116 cells after 48 hrs by sulforhodamine B assay; conditions: HCT-116, 48 h; in short: as §1
COLO 205 = assay: Anticancer activity against human COLO205 cells after 48 hrs by sulforhodamine B assay; conditions: COLO 205, 48 h; in short: as §1

C#C[C@@]1(O)[C@@H](CO)O[C@@H](n2ccc(N)nc2=O)[C@@H]1O [TAS-106]
GI50 (NCI/ADR-RES): < 10 nM
GI50 (U-251): 19.9 nM
GI50 (UACC-257): 79.4 nM
GI50 (T47D): < 10 nM
GI50 (HOP-92): 63.1 nM
GI50 (CAKI-1): < 10 nM
GI50 (UACC-62): 31.6 nM
GI50 (KM12): < 10 nM
GI50 (MDA-MB-231): 39.8 nM
GI50 (OVCAR-5): 50.1 nM
GI50 (SF-539): 39.8 nM
GI50 (A498): < 10 nM
GI50 (MDA-N): 12.6 nM
GI50 (SK-MEL-5): 10 nM
GI50 (CCRF-CEM): < 10 nM
GI50 (NCI-H226): 15.8 nM
GI50 (HT-29): < 10 nM
GI50 (A549): < 10 nM
GI50 (IGROV-1): 12.6 nM
GI50 (SK-MEL-2): 12.6 nM
GI50 (MCF7): < 10 nM
GI50 (SK-OV-3): 79.4 nM
GI50 (SN12C): < 10 nM
GI50 (NCI-H322M): 19.9 nM
GI50 (SF-268): 15.8 nM
GI50 (SK-MEL-28): 50.1 nM
GI50 (DU-145): < 10 nM
GI50 (HCC 2998): < 10 nM
GI50 (UO-31): < 10 nM
GI50 (RXF 393): 25.1 nM
GI50 (TK-10): 15.8 nM
GI50 (LOX IMVI): < 10 nM
GI50 (SNB-75): 15.8 nM
GI50 (OVCAR-3): 79.4 nM
GI50 (SNB-19): 63.1 nM
GI50 (SF-295): < 10 nM
GI50 (OVCAR-4): 158 nM
GI50 (PC-3): 31.6 nM
GI50 (SR): < 10 nM
GI50 [1]: 12.6 nM
GI50 (HL-60): < 10 nM
GI50 (OVCAR-8): < 10 nM
GI50 (NCI-H23): 31.6 nM
GI50 (K562): < 10 nM
GI50 (BT-549): 39.8 nM
GI50 (SW-620): < 10 nM
GI50 (ACHN): < 10 nM
GI50 (NCI-H522): < 10 nM
GI50 (Malme-3M): 15.8 nM
GI50 (HOP-62): < 10 nM
GI50 [2]: < 10 nM
GI50 (MOLT-4): < 10 nM
GI50 (MDA-MB-435): < 10 nM
GI50 (NCI-H460): < 10 nM
GI50 (HCT-15): < 10 nM
GI50 (EKVX): 63.1 nM
GI50 (786-0): < 10 nM
GI50 (M14): 39.8 nM
GI50 (HCT-116): < 10 nM
GI50 (COLO 205): < 10 nM
